In the EternaBench riboswitch data:

Tested on: MS2 coat protein
Assay: apparent Kd, MS2 coat protein; higher = weaker binding; RNA-MaP array; FMN 200 µM where present
Summary of the method: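 Designs were transcribed by stalled E. coli RNA polymerase on Illumina sequencing-chip clusters. They were titrated with SNAP-549-labelled MS2 coat protein from 0.7 or 1.5 nM, doubling to 3 µM, in 100 mM Tris-HCl pH 7.5, 80 mM KCl, 4 mM MgCl2, BSA, DTT, yeast tRNA and Tween-20, without and then with constant ligand. The apparent Kd is the median of filtered per-cluster fits after normalisation of green signal to red-channel RNA signal and control-cluster median Fmax.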

[1] = designed as: OFF switch for flavin mononucleotide, no ligand
[2] = ligand present: flavin mononucleotide, designed as: OFF switch for flavin mononucleotide
[3] = designed as: ON switch for flavin mononucleotide, no ligand
[4] = ligand present: flavin mononucleotide, designed as: ON switch for flavin mononucleotide

Sequence	apparent Kd [1]	apparent Kd [2]	apparent Kd [3]	apparent Kd [4]
CCGGAAAUGUAGGAUAUAGGAGUCGAUAGACACCUAGAAGGGCAUACAUGAGGAUCACCCAUGUGUCCUACCGG	13.7 nM	15.8 nM	–	–
CGAUUGGGAGGAUAUGCGUGGAUAGUUUUAUAUAGUAUGUUACAUGAGGAUCACCCAUGUAGAAGGUUCGGUUG	56.9 nM	58.3 nM	–	–
UCGCUGCGAGGAUAUACGUGCGCGCGCUCGCGUGCGCGCGUACAUGAGGAUCACCCAUGUAGAAGGCGCGCUGC	17.1 nM	18.3 nM	–	–
UGGACUGGGCAGAAGGGACAUGAGGAUCACCCAUGUCUUGGGCUACUUCAGUCAGGAUAUGCCCAUUGAAUAUCCGUGCAACAA	15.4 nM	76.9 nM	–	–
UGUUGUAUUACAGGAUAUCUAUUAUUUUUUUUUAGAGAAGGGUAUUCACAUGAGGAUCACCCAUGUAUAUACGAGGAAGUUGUG	–	–	59.8 nM	62 nM
ACGUUUUAUGCAGGAUAUUGACAUAUAUUUAAACAAGAAGGGCAUUACAUGAGGAUCACCCAUGUUAUAAUGGUAUUUAAGUUC	14.7 nM	15.6 nM	–	–
UUUUUUCCUCAUGUACAUGAGGAACAUGAGGAUCACCCAUGUAGAAGGAUUUCCCUUAAAUUAAGAUAGGAUAUACAUAUAUUU	87 nM	70.5 nM	–	–
AUAUGAUAGAUAGGAUAUACUGAGGUUGAAUGGGUAGAAGGAUCGAUAGGGAAGACUACAUGAGGAUCACCCAUGUUGUGUAUU	–	–	151 nM	81.6 nM
GGUGGACAUGAGGAUCACCCAUGUGAGGAUAUCGGCCGGUUCGUGGUGGCUGGCUUCUCGAGAAGGCGCAUAGU	55.8 nM	65.7 nM	–	–
ACACGGUAUGUAGGAUAUGCAUAGCAUUGCUAUGCAGAAGGACAUGAGGAUCACCCAUGUAUGUAUUCCAUACUAAUCCCGUGG	5.77 nM	5.74 nM	–	–
GGGACCGUACUCCUGUUGUACUCUGAGGAUAUCCGUUACGGACAUGAGGAUCACCCAUGUACGGCGGAGAAGGCAGAUCUCAUA	–	–	6.44 nM	5.26 nM
GGACAUGAGGAUCACCCAUGUUCUCCAGAAGGCCGUACAUUUAAAAGUGGAUGGAUUAGUGUUGCGGAGGAUAUGGAGGUGCAA	–	–	77.1 nM	16.7 nM
CUUCUCAGAGUCAGGAUAUAGUCGAAAGGGCUAGACUAGAAGGGACAUGAGGAUCACCCAUGUAAAAUAUCAAA	19.2 nM	29.8 nM	–	–
GCCAUCGUAUGAGGAUAUGCUCCGGUUUCCGGAGCAGAAGGCAUGUCAUAAGACAUGAGGAUCACCCAUGUAGUUAAGAUGGCA	–	–	135 nM	9.66 nM
GUAGCAUAGACAGGAUAUUCAUAUAAUAAAUAAACAUGAGGAUCACCCAUGUGGCGAAAGCCUUGGGAGAAGGGUCAAUGCUAC	–	–	1070 nM	82.1 nM
UGGGUUGUUGUGAGGAUAUACUGUUUGUUUUGUUUGUAGAAGGUACAUGAGGAUCACCCAUGUUGGUUGUGGUU	262 nM	228 nM	–	–
GUCAGCUCGUGAGGAUAUACAAAACUGCUUCGGCAGUGUAUUAAGAUCACAUGAGGAUCACCCAUGUAGAAGGCACGAGCUGAU	8.71 nM	82.3 nM	–	–
UCCUUGUCCUGAGGAUAUCCGCGGUUCCCAAAAGGAGAAGGCAGGACAUGAGGAUCACCCAUGUACCGAGAAAACGUGCAGAGU	12.7 nM	105 nM	–	–
UGGUACAUGGGAGGAUAUGGGUUGUUAACAUGAGGAUCACCCAUGUUAUGCCGAAAGGCAAAGAACUAGAAGGCCCAUGUACCU	–	–	21.9 nM	16.4 nM
CUCCUCGUGUCGAACAUGAGGAUCACCCAUGUAAUGGGCACCGAGGAUAUCCCGCUGGCGUUAUGGGAGAAGGCGGUGGAUUUA	42.6 nM	40.2 nM	–	–
UUUGUUUAUGUGAGGAUAUACUGUUUGUUUUGUUUGUAGAAGGUACAUGAGGAUCACCCAUGUUUUGUUUUUUU	22.8 nM	20.5 nM	–	–

Sequence	apparent Kd [1]	apparent Kd [2]	apparent Kd [3]	apparent Kd [4]
GCACUGGAUGUAGGAUAUCAGGACGAUAAGUCCUGAGAAGGACAUGAGGAUCACCCAUGUAAAACUCCACCAGUGCAUAAUAUA	13.1 nM	17.9 nM	–	–
CUAUAGAUAUCAGGAUAUCUAUUUCCUACAUGAGGAUCACCCAUGUAGAGGAUCACCCAUGUAAAGGAGAAGGGAUAUCUAUAG	–	–	91.3 nM	20.4 nM
GGAAUACAUGAGGAUCACCCAUGUAAGGAUAUGCUGAUUAAAUUGGAUUAAUUAUGCAGCAGAAGGUACAAAAG	78.7 nM	79.6 nM	–	–
UAUGUAUCCUCGGGAUCCACAUGAGGAUCACCCAUGUAGACUCAGGAUAUCCAAUGCGUUGACAGGGAGAAGGGAGUUCGCAUG	44.2 nM	36.2 nM	–	–
GUCGGAAACGACAAAAGUAUGGAUCCAGAAGGUAUGAAACAUGAGGAUCACCCAUGUCAAAGACAUGAGGAUAUGGAUCCAUAC	–	–	32.4 nM	9.54 nM
CAGCAAAGGUAGAAGGCAGUACUGAUACAGUACUGAGGAUAUACAUGAGGAUCACCCAUGUAAAAAAGCUGGAAAUAAAUAAAA	7.39 nM	10 nM	–	–
AACGGGUGGGUAGGAUAUGGCUAUGUCUCAUUGCUAGAAGGACCAGCUGCUACAUGAGGAUCACCCAUGUCGUAGUGCACCCAG	–	–	421 nM	33.5 nM
GGCGUUCGCACAGGAUAUGCAUUAGACAUGAGGAUCACCCAUGUAGGCUAAGCAGAAGGGUGGGUGUGUCUAAGGAAAUUCUUC	–	–	172 nM	42.4 nM
AGUCGGAGCAGAGGAUAUACAUGAGGAUCACCCAUGUAAUAAGAUCAAGCCUGGAAACAGGCAAUGUAGAAGGCUGCUCCGACA	34.2 nM	338 nM	–	–
AUUAAGCAGCAGGAUAUAAGUAUCUAAAGGUGGUUAGAAGGGCUGACAUGAGGAUCACCCAUGUGCUCUUCGUG	15.7 nM	21.1 nM	–	–
UUAAUUAAUUAAUUGCAGUUACAUGAGGAUCACCCAUGUAUAUAGGAUAUCGUCAGGAAUACUGACGAGAAGGAUAUACUCUGC	21.6 nM	26.7 nM	–	–
CGCUAAUAAUUAAUAUUAAUUGUACAGGAUAUGUAACAUGAGGAUCACCCAUGUAUUGGGUUUAAACAGAAGGGUAUAUUAGCG	387 nM	92.4 nM	–	–
UGAAAUCAUGUAGGAUAUGCAUGGCGAAGCUACGCAGAAGGACAUGAGGAUCACCCAUGUUCUAGCUACCGGAUACGGUGGCAA	23.1 nM	116 nM	–	–
UGAUAGCACAGAGGAUAUGCGUAGUGUUAUCUCUACAUGAGGAUCACCCAUGUAGAAGGCUGUGCUAUCUAAGUCGGAAACGAU	6.19 nM	9.86 nM	–	–
GUAGCAUACCGAGGAUAUUCAUCCGGAAACGGACAUGAGGAUCACCCAUGUGCAGAAAACUGCUGGGAGAAGGCGGAAUGCUAC	–	–	89.7 nM	16.9 nM
AACUGGUGUGAGAAGGGACGUAUCUCCAUGAGGGCAGGGCUAUUAGAGAAGUCAGGAUAUCACAUGAGGAUCACCCAUGUGACG	8.33 nM	9.02 nM	–	–
CUUGUGUUAGGAUAUGCGCCCUGCAAAAGCAGAGCCAGAGAGCAGAAGGAACAUGAGGAUCACCCAUGUGUGAC	67.5 nM	61.3 nM	–	–
AAUGGCGUGAUAAUGCUAAUUAAAACAUGAGGAUCACCCAUGUAGGAUAUCCUACCGAAAUGGUAGGAGAAGGACAAGCAAUGA	44.1 nM	46.6 nM	–	–
CACUCACAUGAGGAUCACCCAUGUCCUAGCAGGUCAGGAUAUAGCUCGGAUGCGUUCAGUCUAGAAGGGACACGUU	–	–	156 nM	111 nM
GUCAUGUAAGGAUAUCUUACAUGUGACUUCGGUCACUGUCGAGAGAAGGUACAUGAGGAUCACCCAUGUUCGAC	17.3 nM	24 nM	–	–
UUCUUGUGAGGAUAUCAGUAGUAAAUAAAUAAAAUUACUACUGAGAAGGCACAUGAGGAUCACCCAUGUUCCUU	14.6 nM	32.9 nM	–	–
